{"source": "ChEMBL document CHEMBL1139389", "about": "“Discovery of the Poly(ADP-ribose) polymerase (PARP) inhibitor 2-[(R)-2-methylpyrrolidin-2-yl]-1H-benzimidazole-4-carboxamide (ABT-888) for the treatment of cancer” (J Med Chem, 2009)", "key": {"[1]": {"experiment": "Protein binding in Beagle dog plasma at 5 uM", "assay_type": "ADME, cell-free, Canis lupus familiaris", "details": "read-out: PPB (converted)"}, "[2]": {"experiment": "Protein binding in cynomolgus monkey plasma at 5 uM", "assay_type": "ADME, cell-free, Macaca fascicularis", "details": "read-out: PPB (converted)"}, "B16-F10 [3]": {"test_system": "B16-F10", "experiment": "Antitumor activity against mouse B16F10 cells xenografted in C57BL/6 mouse assessed as tumor volume at 12.5 mg/kg/day, po after 14 days", "assay_type": "functional"}, "B16-F10 [4]": {"test_system": "B16-F10", "experiment": "Antitumor activity against mouse B16F10 cells xenografted in C57BL/6 mouse assessed as growth inhibition at 12.5 mg/kg/day, po after 14 days relative to control", "assay_type": "functional"}, "B16-F10 [5]": {"test_system": "B16-F10", "experiment": "Potentiation of temozolomide-induced cytotoxicity against mouse B16F10 cells xenografted in C57BL/6 mouse assessed as growth inhibition at 12.5 mg/kg/day, po after 17 days relative to temozolomide monotherapy", "assay_type": "functional", "outline": "(§1)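 B16F10 syngeneic model: 6×10^4 cells in 50% matrigel injected sc into the flank of 6–8 week old female C57BL/6 mice (20 g), allocated to groups by injection order. Inhibitor given po bid days 6–11 at 1, 5 or 12.5 mg/kg/day; temozolomide 50 mg/kg/day po qd days 6–11. Tumor volume by caliper as L×W²/2; TGI versus temozolomide alone.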"}, "B16-F10 [6]": {"test_system": "B16-F10", "experiment": "Potentiation of temozolomide-induced cytotoxicity against mouse B16F10 cells xenografted in C57BL/6 mouse assessed as growth inhibition at 5 mg/kg/day, po after 17 days relative to temozolomide monotherapy", "assay_type": "functional", "outline": "as §1"}, "B16-F10 [7]": {"test_system": "B16-F10", "experiment": "Potentiation of temozolomide-induced cytotoxicity against mouse B16F10 cells xenografted in C57BL/6 mouse assessed as growth inhibition at 1 mg/kg/day, po after 17 days relative to temozolomide monotherapy", "assay_type": "functional", "outline": "as §1"}, "MX1 [8]": {"test_system": "MX1", "experiment": "Potentiation of carboplatin-induced cytotoxicity against human MX1 cells xenografted in SCID mouse assessed as growth inhibition at 1 mg/kg/day, sc osmotic minipump after 42 days relative to carboplatin monotherapy", "assay_type": "functional", "details": "route subcutaneous", "outline": "(§2)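 MX-1 xenograft: 0.2 cc of 1:10 tumor brei injected sc into the flank of female SCID mice on day 0; size-matched on day 15, 10 mice/group. Inhibitor 1–50 mg/kg/day by sc osmotic minipump for 14 days from day 18; carboplatin 10 mg/kg ip on days 20, 24 and 28. Caliper volumes as L×W²/2; TGI relative to carboplatin alone.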"}, "MX1 [9]": {"test_system": "MX1", "experiment": "Potentiation of carboplatin-induced cytotoxicity against human MX1 cells xenografted in SCID mouse assessed as growth inhibition at 12.5 mg/kg/day, sc osmotic minipump after 42 days relative to carboplatin monotherapy", "assay_type": "functional", "details": "route subcutaneous", "outline": "as §2"}, "MX1 [10]": {"test_system": "MX1", "experiment": "Potentiation of carboplatin-induced cytotoxicity against human MX1 cells xenografted in SCID mouse assessed as growth inhibition at 5 mg/kg/day, sc osmotic minipump after 42 days relative to carboplatin monotherapy", "assay_type": "functional", "details": "route subcutaneous", "outline": "as §2"}, "MX1 [11]": {"test_system": "MX1", "experiment": "Potentiation of cyclophosphamide-induced cytotoxicity against human MX1 cells xenografted in SCID mouse assessed as growth inhibition at 5 mg/kg/day, sc osmotic minipump after 48 days relative to cyclophosphamide monotherapy", "assay_type": "functional", "details": "route subcutaneous", "outline": "(§3)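 Female SCID mice bearing sc MX-1 brei (0.2 cc of 1:10, day 0), size-matched on day 15, 10 per group. Inhibitor 5, 12.5 or 25 mg/kg/day by sc osmotic minipump for 14 days from day 18; cyclophosphamide 12.5 mg/kg ip on days 20, 24 and 28. Volumes from caliper L×W²/2; TGI versus cyclophosphamide alone.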"}, "MX1 [12]": {"test_system": "MX1", "experiment": "Potentiation of cyclophosphamide-induced cytotoxicity against human MX1 cells xenografted in SCID mouse assessed as growth inhibition at 12.5 mg/kg/day, sc osmotic minipump after 48 days relative to cyclophosphamide monotherapy", "assay_type": "functional", "details": "route subcutaneous", "outline": "as §3"}, "MX1 [13]": {"test_system": "MX1", "experiment": "Potentiation of cyclophosphamide-induced cytotoxicity against human MX1 cells xenografted in SCID mouse assessed as growth inhibition at 25 mg/kg/day, sc osmotic minipump after 48 days relative to cyclophosphamide monotherapy", "assay_type": "functional", "details": "route subcutaneous", "outline": "as §3"}, "MX1 [14]": {"test_system": "MX1", "experiment": "Potentiation of carboplatin-induced cytotoxicity against human MX1 cells xenografted in SCID mouse assessed as growth inhibition at 50 mg/kg/day, sc osmotic minipump after 42 days relative to carboplatin monotherapy", "assay_type": "functional", "details": "route subcutaneous", "outline": "as §2"}, "MX1 [15]": {"test_system": "MX1", "experiment": "Potentiation of carboplatin-induced cytotoxicity against human MX1 cells xenografted in SCID mouse assessed as growth inhibition at 25 mg/kg/day, sc osmotic minipump after 42 days relative to carboplatin monotherapy", "assay_type": "functional", "details": "route subcutaneous", "outline": "as §2"}, "[16]": {"experiment": "Oral bioavailability in CD1 mouse at 10 mg/kg", "assay_type": "ADME, organism-based", "details": "in vivo", "outline": "(§4)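 Mouse PK: oral dose 10 mg/kg in 2.5% EtOH, 1 drop Tween-80, 25% PEG400 in PBS; iv dose 3 mg/kg in 2.5% EtOH, 5% DMSO, 1 drop Tween-80, 25% PEG400 in PBS. Oral bioavailability, iv half-life, oral AUC and Cmax derived from plasma profiles.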"}, "[17]": {"experiment": "Half life in CD1 mouse at 3 mg/kg, iv", "assay_type": "ADME, organism-based", "design": "dose 3 mg/kg, route intravenous", "details": "in vivo", "outline": "as §4"}, "[18]": {"experiment": "AUC in CD1 mouse at 10 mg/kg, po", "assay_type": "ADME, organism-based", "design": "dose 10 mg/kg, route oral", "details": "plasma", "outline": "as §4"}, "[19]": {"experiment": "Cmax in CD1 mouse at 10 mg/kg, po", "assay_type": "ADME, organism-based", "design": "dose 10 mg/kg, route oral", "details": "in vivo", "outline": "as §4"}, "[20]": {"experiment": "Volume of distribution at steady state in CD1 mouse at 10 mg/kg", "assay_type": "ADME, organism-based", "design": "dose 10 mg/kg", "details": "in vivo, read-out: Vdss"}, "[21]": {"experiment": "Clearance in CD1 mouse at 10 mg/kg", "assay_type": "ADME, organism-based", "design": "dose 10 mg/kg", "details": "in vivo", "outline": "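Mouse pharmacokinetics. Oral dose of 10 mg/kg in 2.5% EtOH, 1 drop Tween-80 and 25% PEG400 in PBS. Intravenous dose of 3 mg/kg in 2.5% EtOH, 5% DMSO, 1 drop Tween-80 and 25% PEG400 in PBS.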"}, "[22]": {"experiment": "Oral bioavailability in Sprague-Dawley rat at 5 mg/kg", "assay_type": "ADME, organism-based", "details": "in vivo"}, "[23]": {"experiment": "Half life in Sprague-Dawley rat at 5 mg/kg, iv", "assay_type": "ADME, organism-based", "design": "dose 5 mg/kg, route intravenous", "details": "in vivo"}, "[24]": {"experiment": "AUC in Sprague-Dawley rat at 5 mg/kg, po", "assay_type": "ADME, organism-based", "design": "dose 5 mg/kg, route oral", "details": "plasma"}, "[25]": {"experiment": "Cmax in Sprague-Dawley rat at 5 mg/kg, po", "assay_type": "ADME, organism-based", "design": "dose 5 mg/kg, route oral", "details": "in vivo"}}}
{"smiles": "C[C@]1(c2nc3c(C(N)=O)cccc3[nH]2)CCCN1", "note": "[VELIPARIB]", "values": [{"measurement": "fraction unbound at 5 µM", "setting": "[1]", "value": 0.59}, {"measurement": "fraction unbound at 5 µM", "setting": "[2]", "value": 0.59}, {"measurement": "Activity", "setting": "B16-F10 [3]", "value": 2452, "unit": "mm3"}, {"measurement": "TGI", "setting": "B16-F10 [4]", "value": 28, "unit": "%"}, {"measurement": "TGI", "setting": "B16-F10 [5]", "value": 64, "unit": "%"}, {"measurement": "TGI", "setting": "B16-F10 [6]", "value": 60, "unit": "%"}, {"measurement": "TGI", "setting": "B16-F10 [7]", "value": 43, "unit": "%"}, {"measurement": "TGI", "setting": "MX1 [8]", "value": 21, "unit": "%"}, {"measurement": "TGI", "setting": "MX1 [9]", "value": 58, "unit": "%"}, {"measurement": "TGI", "setting": "MX1 [10]", "value": 17, "unit": "%"}, {"measurement": "TGI", "setting": "MX1 [11]", "value": 31, "unit": "%"}, {"measurement": "TGI", "setting": "MX1 [12]", "value": 33, "unit": "%"}, {"measurement": "TGI", "setting": "MX1 [13]", "value": 61, "unit": "%"}, {"measurement": "TGI", "setting": "MX1 [14]", "value": 91, "unit": "%"}, {"measurement": "TGI", "setting": "MX1 [15]", "value": 78, "unit": "%"}, {"measurement": "bioavailability", "setting": "[16]", "value": 92, "unit": "%"}, {"measurement": "half-life", "setting": "[17]", "value": 1.6, "unit": "h"}, {"measurement": "AUC", "setting": "[18]", "value": 2200, "unit": "ng·h/mL"}, {"measurement": "Cmax", "setting": "[19]", "value": 1600, "unit": "ng/mL"}, {"measurement": "Vd", "setting": "[20]", "value": 9.4, "unit": "L/kg"}, {"measurement": "clearance", "setting": "[21]", "value": 68.3, "unit": "mL/min/kg"}, {"measurement": "bioavailability", "setting": "[22]", "value": 61, "unit": "%"}, {"measurement": "half-life", "setting": "[23]", "value": 1.2, "unit": "h"}, {"measurement": "AUC", "setting": "[24]", "value": 1500, "unit": "ng·h/mL"}, {"measurement": "Cmax", "setting": "[25]", "value": 500, "unit": "ng/mL"}]}
